Results from ChEMBL document CHEMBL4422642, “Antiproliferative and Antimigratory Effects of a Novel YAP-TEAD Interaction Inhibitor Identified Using in Silico Molecular Docking” (J Med Chem, 2019).
Each block holds one compound with its values, some of them ahead of it. Activity calls are given as the source filed them. No cut-off for these calls is given here.

What was measured:
HeLa [1] = assay: Inhibition of TEAD (unknown origin) expressed in human HeLa cells at 100 uM after 6 hrs by nanoluciferase reporter gene assay relative to control; assay type: cell-based
Summary of the method: (§1)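 HeLa cells stably transduced with a lentiviral 8×TEAD-element secreted nanoluciferase reporter were seeded at 2 × 10^4 cells/well and grown 48 h. They were washed and treated with compound for 2 h, washed again and re-treated for 4 h. Secreted nanoluciferase in the conditioned medium was assayed with NanoGlo; n = 3.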

HeLa [2] = assay: Cytotoxicity against human HeLa cells assessed as reduction in cell viability by measuring ethidium homodimer-1 uptake at 100 uM preincubated for 10 mins followed by ethidium homodimer-1 addition measured after 10 mins by fluorescence assay; assay type: cell-based
Summary of the method: (§2)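 Live/dead cell viability assay in HeLa cells. Maximum death was set by treating cells 10 min with 0.1% Triton-X, then 10 min with 0.4 μM ethidium homodimer-1. Fluorescence was read on a plate reader.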

HeLa [3] = assay: Cytotoxicity against human HeLa cells assessed as reduction in cell viability by measuring ethidium homodimer-1 uptake up to 150 uM preincubated for 10 mins followed by ethidium homodimer-1 addition measured after 10 mins by fluorescence assay; assay type: cell-based; summary of the method: as §2
HeLa [4] = assay: Inhibition of TEAD (unknown origin) expressed in human HeLa cells up to 150 uM after 6 hrs by nanoluciferase reporter gene assay; assay type: cell-based; summary of the method: as §1
VSMC [5] = assay: Antimigratory activity in rat VSMC incubated for overnight followed by media replacement and measured every hour for 24 hrs by phase contrast microscopic analysis; assay type: functional, cell-based
Summary of the method: (§3)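 IncuCyte real-time scratch wound assay. Cells were seeded in 96-well plates and grown 36 h, then pretreated overnight with compound. Wells were scratched and the medium was replaced with compound-containing medium. Phase-contrast images of the wound were taken hourly for 24 h and relative wound confluence was calculated; n = 4.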

HeLa [6] = assay: Cytotoxicity against human HeLa cells assessed as reduction in cell viability by measuring ethidium homodimer-1 uptake at 60 uM preincubated for 10 mins followed by ethidium homodimer-1 addition measured after 10 mins by fluorescence assay; assay type: cell-based; summary of the method: as §2
Rattus norvegicus [7] = species: Rattus norvegicus; assay: Inhibition of TEAD in rat VSMC assessed as reduction in CCN1 m-RNA expression incubated for 2 hrs followed by compound wash out and re-treatment for 4 hrs by NanoGlo assay
HeLa [8] = assay: Antiproliferative activity against human HeLa cells assessed as reduction in EdU incorporation after 24 hrs by Hoechst 33342 staining-based fluorescence assay; assay type: functional, cell-based
Summary of the method: (§4)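 Click-iT EdU assay. Cells were treated with compound for 24 h total, with 10 μM EdU present for the final labeling period. Cells were then fixed in 4% formaldehyde, stained for EdU and counterstained with Hoechst 33342 for 20 min. EdU-positive nuclei were counted in at least three fields per well; n = 4.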

[9] = target: T1, Transcriptional enhancer factor TEF-1 (Homo sapiens, UniProt P28347); assay: (§5) Inhibition of GFP-tagged YAP1 (unknown origin) interaction with myc-tagged human TEAD1 expressed in human HeLa cells by measuring GFP-Trap at 200 uM incubated for 30 mins with myc-tagged human TEAD1 lysate followed by GFP-tagged YAP1 lysate addition measured after 30 mins by Western blot based immunoprecipitation assay; assay type: cell-based
Summary of the method: (§6)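 Myc-TEAD1 and GFP-YAP1 were expressed separately in transfected HeLa cells, and pooled cytosolic plus nuclear extracts were prepared. The myc-TEAD extract was incubated 30 min on ice with 200 μM compound, then an equal volume of GFP-YAP lysate was added for another 30 min. Complexes were pulled down with GFP-Trap or Myc-Trap beads and quantified by Western blot; n = 3.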

[10] = Inhibition of TEAD (unknown origin) expressed in human HeLa cells after 6 hrs by nanoluciferase reporter gene assay; assay type: cell-based; summary of the method: as §1
HeLa [11] = assay: Antimigratory activity in human HeLa cells incubated for overnight followed by media replacement and measured every hour for 24 hrs by phase contrast microscopic analysis; assay type: functional, cell-based; summary of the method: as §3
[12] = target: T1, Transcriptional enhancer factor TEF-1; assay: Inhibition of human HEK293 cell lysate derived YAP interaction with recombinant GST-tagged human TEAD1 (194 to 411 residues) expressed in Escherichia coli soluBL21 at 200 uM after 18 hrs by Western blot analysis; assay type: subcellular
Summary of the method: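 GST–TEAD1 (about 5 μg) immobilized on glutathione resin beads, incubated with HEK293 whole-cell lysate containing endogenous YAP at 4 °C for 18 h. Resin washed; bound proteins eluted by boiling in Laemmli buffer. YAP and GST quantified by Western blot (anti-YAP, anti-GST); n = 2.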

[13] = target: T1, Transcriptional enhancer factor TEF-1; assay: Inhibition of NL-tagged YAP (unknown origin) interaction with myc-tagged human TEAD1 preincubated for 1 hr followed by NL-tagged YAP addition by NanoGlo assay
Summary of the method: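 Myc-TEAD1 from transfected HeLa lysate was captured with anti-myc antibody on protein-G-coated 96-well plates. Wells were pretreated with compound in PBS for 1 h at 4 °C, then co-incubated with lysate from HeLa cells expressing YAP–nanoluciferase. After four PBS washes, bound YAP–NL was read with NanoGlo.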

VSMC [14] = assay: Antiproliferative activity against rat VSMC assessed as reduction in EdU incorporation after 24 hrs by Hoechst 33342 staining-based fluorescence assay; assay type: functional, cell-based; summary of the method: as §4
HeLa [15] = assay: Inhibition of TEAD in human HeLa cells assessed as reduction in CTGF m-RNA expression incubated for 2 hrs followed by compound wash out and re-treatment for 4 hrs by NanoGlo assay; assay type: cell-based
HeLa [16] = assay: Inhibition of TEAD in human HeLa cells assessed as reduction in CCN1 m-RNA expression incubated for 2 hrs followed by compound wash out and re-treatment for 4 hrs by NanoGlo assay; assay type: cell-based
[17] = target: T1, Transcriptional enhancer factor TEF-1; assay: as §5, with “myc-TRAP” for “GFP-Trap”; assay type: cell-based; summary of the method: as §6
HeLa [18] = assay: Inhibition of 36B4 m-RNA expression in human HeLa cells up to 80 uM incubated for 2 hrs followed by compound wash out and re-treatment for 4 hrs by NanoGlo assay; assay type: functional, cell-based
HeLa [19] = assay: Inhibition of TNT1 m-RNA expression in human HeLa cells up to 80 uM incubated for 2 hrs followed by compound wash out and re-treatment for 4 hrs by NanoGlo assay; assay type: functional, cell-based
Rattus norvegicus [20] = species: Rattus norvegicus; assay: Inhibition of TEAD in rat VSMC assessed as reduction in CTGF m-RNA expression incubated for 2 hrs followed by compound wash out and re-treatment for 4 hrs by NanoGlo assay
VSMC [21] = assay: Inhibition of 36B4 m-RNA expression in rat VSMC up to 80 uM incubated for 2 hrs followed by compound wash out and re-treatment for 4 hrs by NanoGlo assay; assay type: functional, cell-based
VSMC [22] = assay: Inhibition of TNT1 m-RNA expression in rat VSMC up to 80 uM incubated for 2 hrs followed by compound wash out and re-treatment for 4 hrs by NanoGlo assay; assay type: functional, cell-based

T1 sequence (P28347 whole entry): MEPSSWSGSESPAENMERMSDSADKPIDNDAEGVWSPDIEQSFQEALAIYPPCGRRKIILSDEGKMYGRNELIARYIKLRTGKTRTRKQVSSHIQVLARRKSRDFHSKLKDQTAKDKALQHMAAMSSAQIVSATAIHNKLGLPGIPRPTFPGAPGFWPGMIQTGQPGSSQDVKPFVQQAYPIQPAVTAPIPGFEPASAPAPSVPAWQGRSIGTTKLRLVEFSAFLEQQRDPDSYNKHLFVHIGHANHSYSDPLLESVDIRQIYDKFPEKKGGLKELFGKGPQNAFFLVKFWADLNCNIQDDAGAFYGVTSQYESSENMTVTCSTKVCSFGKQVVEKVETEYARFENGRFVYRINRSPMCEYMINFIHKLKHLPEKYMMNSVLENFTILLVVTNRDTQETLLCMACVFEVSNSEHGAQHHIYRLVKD

SMILES: O=C(NCCn1ncc2c(N3CCN(c4ncccn4)CC3)ncnc21)C12CC3CC(CC(C3)C1)C2
inhibition (HeLa [1]): > 60%
Activity (HeLa [2]): Non-Toxic

SMILES: OCC(O)CN1CCNCC1 (stereo not given)
Activity (HeLa [3]): Non-Toxic
inhibition (HeLa [4]): inactive

inhibition (Rattus norvegicus [7]): Dose-dependent effect
inhibition [9]: Active
IC50 [10]: 110 µM
inhibition [12]: Active
inhibition [13]: Dose-dependent effect
inhibition [17]: Active
inhibition (Rattus norvegicus [20]): Dose-dependent effect
SMILES: Cc1ccc2c(c1)c1c3n2CCN(C[C@H](O)CN2CCN(C(=O)c4ccco4)CC2)[C@@H]3CCC1
Activity (VSMC [5]): Dose-dependent effect
Activity (HeLa [6]): Non-Toxic
Activity (HeLa [8]): Dose-dependent effect
Activity (HeLa [11]): Dose-dependent effect
inhibition (HeLa [1]): > 60%
Activity (VSMC [14]): Dose-dependent effect
inhibition (HeLa [15]): Dose-dependent effect
inhibition (HeLa [16]): Dose-dependent effect
inhibition (HeLa [18]): inactive
Activity (HeLa [2]): Non-Toxic
inhibition (HeLa [19]): inactive
inhibition (VSMC [21]): inactive
inhibition (VSMC [22]): inactive

SMILES: O=C(O)c1ccco1
Activity (HeLa [3]): Non-Toxic
inhibition (HeLa [4]): inactive

SMILES: CCc1nc(C)nc(Oc2ccc(OCCOc3ccc(C)cc3C)nn2)n1
inhibition (HeLa [1]): > 60%
Activity (HeLa [2]): Non-Toxic

SMILES: COc1ccc2nc(NC3=NCN(Cc4ccco4)CN3)nc(C)c2c1
inhibition (HeLa [1]): > 60%
Activity (HeLa [2]): Non-Toxic
